According to ChEMBL document CHEMBL3526119, “Effect of the CYP2C8 genotype on the pharmacokinetics and pharmacodynamics of repaglinide” (Drug Metab Dispos, 2011):

Assays:
Format in all cases: ADME, organism-based
Conditions in all cases: in vivo
[1] = tested on: Homo sapiens; experiment: Drug excretion in healthy white human with SLCO1B1 521CC/CYP2C8*3/*3 combined genotype treated with 2 mg, po repaglinide
Summary of the method: (§1)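 Urine was collected before a single 2 mg oral dose and over 0–4, 4–8, 8–12, 12–16 and 16–24 h. Metabolites M1 and M4 were measured by LC-MS/MS. With no reference standards, amounts were expressed in arbitrary units as the peak area ratio to diclofenac internal standard. Ae0-24h is the sum of amounts over the collection periods.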

[2] = Drug excretion in healthy white human urine with CYP2C8*3/*3 genotype at 2 mg, po up to 24 hrs; summary of the method: as §1
[3] = tested on: Homo sapiens; experiment: Drug excretion in healthy white human with SLCO1B1 521TC/CYP2C8*3/*3 combined genotype treated with 2 mg, po repaglinide; summary of the method: as §1
[4] = tested on: Homo sapiens; experiment: Drug excretion in healthy white human with SLCO1B1 521TC/CYP2C8*1/*1 combined genotype treated with 2 mg, po repaglinide; summary of the method: as §1
[5] = tested on: Homo sapiens; experiment: Drug excretion in healthy white human with SLCO1B1 521TT/CYP2C8*1/*1 combined genotype treated with 2 mg, po repaglinide; summary of the method: as §1
[6] = tested on: Homo sapiens; experiment: Drug excretion in healthy white human urine at 2 mg, po up to 24 hrs; summary of the method: as §1
[7] = tested on: Homo sapiens; experiment: Drug excretion in healthy white human with SLCO1B1 521TT/CYP2C8*3/*3 combined genotype treated with 2 mg, po repaglinide; summary of the method: as §1
[8] = Drug excretion in healthy white human urine with CYP2C8*1/*1 genotype at 2 mg, po up to 24 hrs; summary of the method: as §1
[9] = tested on: Homo sapiens; experiment: Drug excretion in healthy white human with SLCO1B1 521CC/CYP2C8*1/*3 combined genotype treated with 2 mg, po repaglinide; summary of the method: as §1
[10] = tested on: Homo sapiens; experiment: Drug excretion in healthy white human with SLCO1B1 521TC/CYP2C8*1/*3 combined genotype treated with 2 mg, po repaglinide; summary of the method: as §1
[11] = tested on: Homo sapiens; experiment: Drug excretion in healthy white human with SLCO1B1 521TT/CYP2C8*1/*3 combined genotype treated with 2 mg, po repaglinide; summary of the method: as §1
[12] = Drug excretion in healthy white human urine with CYP2C8*1/*3 genotype at 2 mg, po up to 24 hrs; summary of the method: as §1

| SMILES | Ae [1] [a.u.] | Ae [2] [a.u.] | Ae [3] [a.u.] | Ae [4] [a.u.] | Ae [5] [a.u.] | Ae [6] [a.u.] | Ae [7] [a.u.] | Ae [8] [a.u.] | Ae [9] [a.u.] | Ae [10] [a.u.] | Ae [11] [a.u.] | Ae [12] [a.u.] |
| --- | --- | --- | --- | --- | --- | --- | --- | --- | --- | --- | --- | --- |
| CCOc1cc(CC(=O)N[C@@H](CC(C)C)c2ccccc2N)ccc1C(=O)O | 29.1 | 53.3 | 52.8 | 39.9 | 57 | 48.3 | 53.1 | 52.8 | 41.4 | 33.3 | 47.5 | 42.6 |
| CCOc1cc(CC(=O)N[C@@H](CC(C)C)c2ccccc2N2CCCC(O)C2)ccc1C(=O)O (some centres undefined) | 268.6 | 336.7 | 471.7 | 191.7 | 181.7 | 217.8 | 79.4 | 184.2 | 155.1 | 197.8 | 226.4 | 212.4 |
